# Lipid droplet: hepatic lipid droplet formation modulation; AML12 mouse hepatocytes, oleate lipid droplets, BODIPY imaging; inhibition, % at 6.5 µM; 240,000 tested, 0.4% active; AID 1656;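 active = lipid droplet intensity inhibited by at least 50%, with more than 500 cells counted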
#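 Assay system: AML12 mouse liver cells | Compound: 6.5 µM single-point dosing | Schedule: Overnight exposure | Technique: Fluorescence imaging, 20x objective, two fields per well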
# MC4R antagonist: blocks human MC4R cAMP signaling | inhibition, % at 6.5 µM | 360,000 tested, 0.48% active | P32245 | AID 540295 | MC4R-expressing cells, MTII-stimulated cAMP, LANCE TR-FRET;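 active = inhibition above its plate's cutoff, the mean of tested wells on that plate plus 3 SD, cut at about 29% in these data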;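 note: 0% = Melanotan II alone and 100% = Melanotan II plus saturating MCL0020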
#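 Assay system: U2OS cells stably expressing human melanocortin 4 receptor (MC4R) / Dosing: 6.5 µM / Timing: compound 30 min, challenge 1 h, detection 1 h / Measured by: Eu-cAMP/anti-cAMP TR-FRET, emission 671 nm / Replicates: singlicate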
# m5-HT2A agonist: mouse HTR2A agonism via beta-arrestin recruitment; P35363; CHO-K1 mHTR2A beta-arrestin complementation, luminescence; percent of 30 µM serotonin response; activation, % at 7.6 µM; 360,000 tested, 0.66% active;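 active = activation above a run cutoff, the mean activation of all tested compounds plus 3 SD, cut at about 14% in these data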;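 note: 0% = plate median of compound wells and 100% = 30 µM serotonin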
# PREPL inh: human PREPL enzyme inhibition; AID 2751; recombinant PREPL, fluorescence polarization activity-based probe; 320,000 tested, 0.68% active; inhibition, % at 5.96 µM; in the data active = inhibition above about 43%;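 note: 0% = enzyme with DMSO and 100% = wells lacking enzyme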
# MC4R ag barr: agonists of human melanocortin 4 receptor (MC4R) beta-arrestin; P32245; U2OS MC4R beta-arrestin complementation, luminescence; percent of melanotan II response, DMSO zero; activation, % at 8.9 µM; 360,000 tested, 0.98% active; AID 540308;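 active = activation above a per-plate cutoff, the mean activation of sample wells on that plate plus 3 SD, cut at about 8% in these data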
# NTR1 agonist: NTR1 (human) agonism | AID 493036 | P30989 | 330,000 tested, 0.17% active | NTR1-U2OS beta-arrestin-GFP spot imaging, agonist mode | activation, % at 20 µM;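 active = activation at or above 40% of the spot to cytoplasm intensity ratio, with at least 20 cells analyzed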;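 note: 0% = DMSO without peptide and 100% = 100 nM NTR1 peptide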
# Target sequence (P30989 whole entry, looked up): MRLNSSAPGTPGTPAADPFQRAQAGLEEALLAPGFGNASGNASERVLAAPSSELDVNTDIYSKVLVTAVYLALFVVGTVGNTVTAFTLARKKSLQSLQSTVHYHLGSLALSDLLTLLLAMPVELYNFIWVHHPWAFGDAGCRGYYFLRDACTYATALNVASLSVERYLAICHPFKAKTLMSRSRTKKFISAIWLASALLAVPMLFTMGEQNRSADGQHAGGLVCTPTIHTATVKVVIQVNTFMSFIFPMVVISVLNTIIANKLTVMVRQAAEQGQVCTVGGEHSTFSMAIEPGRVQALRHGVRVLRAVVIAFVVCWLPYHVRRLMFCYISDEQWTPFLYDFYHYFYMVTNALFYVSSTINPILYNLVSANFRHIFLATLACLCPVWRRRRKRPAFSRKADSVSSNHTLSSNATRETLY
# U2OS cAMP counter: counter-screen for MC4R antagonists: nonselective cAMP signaling inhibitors; AID 602193; parental U2OS, forskolin cAMP, LANCE TR-FRET; inhibition, % at 6.5 µM; shares compounds with MC4R antagonist; 1,600 tested, 26% active;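 active = mean inhibition over triplicates above the low-control well mean plus 3 SD, set per campaign, cut at about 13% in these data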;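 note: signal is single emission at 671 nm which falls as cellular cAMP rises; 0% = forskolin-stimulated wells and 100% = buffer without forskolin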
# MC4R antag conf: human MC4R cAMP antagonism confirmation; shares compounds with MC4R antagonist; MC4R-expressing cells, MTII-stimulated cAMP, TR-FRET; inhibition, % at 6.5 µM; 1,600 tested, 27% active; in the data active = inhibition above about 29%;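 note: 0% = agonist stimulated wells alone and 100% = agonist stimulated wells plus saturating reference antagonist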
# * marks the source's active call; other numbers are inactive results; · = no result given; + = active, no number. A selection: hits, their analogues and other compounds. The true share with any hit is near 2.7%.
SMILES,Lipid droplet,MC4R antagonist,m5-HT2A agonist,PREPL inh,MC4R ag barr,NTR1 agonist,U2OS cAMP counter,MC4R antag conf
CCOC(=O)c1cc(-c2csc(-c3ccc(C(F)(F)F)cc3)n2)on1,2,37*,2,2,1,0,2,-8
O=C(Nc1nc2ccccc2[nH]1)c1ccc(Cl)c(S(=O)(=O)N2CCCC2)c1,4,29*,3,6,-1,-2,11,7
CCOC(=O)CN1C(=O)N[C@H](c2ccc(Br)cc2)C(C(C)=O)=C1C,-4,17,-5,9,-1,2,·,·
CCSc1cnnc2ccccc12,·,-2,4,·,-1,·,·,·
Cc1ccc(Sc2ccc(NC(=O)c3ccc(S(C)(=O)=O)cc3Cl)cc2)cc1,·,108*,4,3,7,5,125*,+
Clc1cc(-c2ccccc2)nc(-c2ccccc2)n1,·,30*,1,-9,-1,12,17*,29*
CSc1ccc(Cl)c(C(=O)NCCOc2cc(C)ccc2C(C)C)c1,·,-1,-6,5,2,2,·,·
COc1cccc(/C=N/NC(=O)c2ccc([N+](=O)[O-])cc2Cl)c1O,15,3,-5,8,-2,5,·,·
COc1cc(-c2ccc3c(=O)c4ccccc4sc3c2)cc(OC)c1OC,·,4,-4,1,-1,10,·,·
CCOCCCNC(=O)c1cc(-c2ccc(Br)s2)nc2ccccc12,·,37*,6,-8,-1,-1,33*,63*
CCOc1cc(CNc2ccc(N(C)C)cc2)cc(Br)c1OCC(=O)NC(C)(C)C,1,1,2,14,0,-1,·,·
CCc1noc(C)c1C(=O)Nc1nc(-c2ccc(NC(C)=O)cc2)cs1,·,4,6,4,-1,4,·,·
Cc1ccc2nc(-c3ccccc3)c(-c3ccccc3)nc2c1,-45,8,-1,13,0,6,·,·
CNc1nc(N/N=C/c2cc([N+](=O)[O-])ccc2F)nc(Nc2ccccc2)n1,·,47*,-1,·,-1,·,19*,62*
Cn1c(SCC(=O)N2c3ccccc3CCc3ccccc32)nnc1-c1ccc(O)cc1,-18,9,-2,-6,-2,2,·,·
COc1cc(NCc2ccccc2)c2ncn(C(C)C)c2c1,·,-8,-4,1,-1,4,·,·
Cn1c(=O)c2c(-c3ccccc3)n(-n3cnnc3)cc2n(C)c1=O,·,29*,-4,-11,-2,6,2,10
CCOC(=O)/C(=N\Nc1ccccc1Cl)N1CCN(c2ccccc2OC)CC1,4,29*,0,-5,0,6,1,-2
N#C/C(=C/c1ccc(OCc2ccc(C(=O)O)cc2)c(Br)c1)c1cccc(F)c1,-2,34*,-1,-9,-2,3,-3,-14
O=C(c1ccc([N+](=O)[O-])cc1)N1CCc2ccccc2C1,14,29*,-1,13,2,-1,4,-3
O=C(NCc1cc2ccccc2[nH]1)c1ccccc1F,-3,1,-1,8,0,0,·,·
Cc1cc(C)n2nc(C(=O)NNC(=O)c3ccc(Cl)cc3)nc2n1,23,36*,1,7,-1,0,0,3
CC(c1ccco1)N(C(=O)c1ccccc1NS(=O)(=O)c1ccc(Cl)c([N+](=O)[O-])c1)c1ccccn1 (stereo unspecified),-14,39*,8,-1,-1,16,6,16
C[C@@H]1CN(Cc2nc(Cc3ccccc3F)no2)C[C@H](C)O1,6,33*,2,7,1,0,-3,-13
Cc1cc2nccc(-c3ccc(Cl)c([N+](=O)[O-])c3)n2n1,·,41*,2,-3,1,13,-11,29*
SMILES,Lipid droplet,MC4R antagonist,m5-HT2A agonist,PREPL inh,MC4R ag barr,NTR1 agonist,U2OS cAMP counter,MC4R antag conf
O=[N+]([O-])c1cc([N+](=O)[O-])c2cc3ccccc3nc2c1,-17,6,-7,16,-2,26,·,·
Brc1cc(-c2ccccc2)nc(-c2ccccc2)n1,·,36*,-2,0,-2,3,18*,36*
O=C(Nc1ccccc1)C1=C(c2ccccc2)S(=O)(=O)CCS1(=O)=O,-1,47*,-7,·,-1,·,28*,37*
COCCNc1nc2c(c(=O)n(Cc3cccc(Cl)c3)c(=O)n2C)n1C,0,29*,1,9,-2,-1,1,0
COc1ccc(C(=O)OCC(=O)NC(C)CCc2ccccc2)cc1 (stereo unspecified),-4,7,5,10,1,0,·,·
CCN(C(=O)COC(=O)/C=C/c1cnc2ccccc2n1)C1CCS(=O)(=O)C1 (stereo unspecified),7,29*,0,14,1,0,-5,-2
CC(C)(C)NS(=O)(=O)c1ccc(/C=C/C(=O)O)cc1,3,7,-5,-1,-1,-1,·,·
COc1ccc(N2CCN(c3n[nH]c(N)n3)CC2)cc1,-55,35*,-2,-5,-2,0,0,10
O=C(CC12CC3CC(CC(C3)C1)C2)Nc1c(F)cccc1F,-2,0,-4,0,0,-2,·,·
CC1(C(=O)NS(=O)(=O)c2cccc(Cl)c2)CCN1C(=O)c1ccccc1 (stereo unspecified),·,0,8,·,-1,·,·,·
O=C(CCN1CCOCC1)c1ccc2c(c1)OCCO2,-6,30*,-5,4,-1,1,7,24
CSCCC(NC(=O)c1cccc(C)c1)C(=O)OCN1C(=O)c2ccccc2C1=O (stereo unspecified),·,30*,3,-3,-2,0,10,41*
COc1ccccc1NC(=O)Cn1cnc2sc(C)c(S(=O)(=O)N3CCCCC3)c2c1=O,-25,1,-1,27,0,1,·,·
C#CCNC(=O)C1=C[C@@H](c2csc3ccccc23)C[C@@H](OCc2ccc(CO)cc2)O1,-20,5,-8,-1,-1,11,·,·

# Screens (PubChem)
